Where “and” joins values, the source holds several entries; their conditions need not be identical. Identical values can stand only once.
Legend:
Assay type in all cases: toxicity, cell-based
[1] = tested on: Fibroblast; assay: Multiplex assay against human fibroblast; conditions: 10 µM, compound concentration 10 uM
In short: (§1)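 Live cells were stained at seeding with Hoechst33342, BioTracker Green Microtubule Cytoskeleton Dye, MitoTracker Red and Annexin V Alexa Fluor 680, then imaged on a CQ1 microscope at 37°C and 5% CO2 after compound addition. CellPathfinder machine-learning gating split cells into Hoechst high-intensity objects or normal cells. Normal cells were split into healthy, pyknosed or fragmented nuclei, and pyknosed cells into mitotic or apoptotic. Tubulin, mitochondrial-mass and membrane-permeability phenotypes are per cents of healthy-nucleus cells.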

[2] = tested on: U2OS; assay: Incucyte cell viability with U2OS; conditions: human, 10 µM, compound concentration 10 uM; further: filed as whole numbers so only -1 and 0 and 1 occur
[3] = tested on: HEK-293T; assay: Multiplex assay against HEK293T; conditions: human, 10 µM, compound concentration 10 uM; in short: as §1;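 on Population Tubulin-Different-Phenotype (%): share of the cells with healthy nuclei that show this phenotype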
[4] = tested on: U2OS; assay: Multiplex assay against U2OS; conditions: human, 10 µM, compound concentration 10 uM; in short: as §1
[5] = tested on: Fibroblast; assay: Incucyte cell viability with human fibroblast; conditions: 10 µM, compound concentration 10 uM; further: filed as whole numbers so only -1 and 0 and 1 occur
[6] = tested on: HEK-293T; assay: Incucyte cell viability with HEK293T; conditions: human, 10 µM, compound concentration 10 uM; further: filed as whole numbers so only -1 and 0 and 1 occur
[7] = 0 h, replicate number 2, timepoint 0 hours
[8] = 12 h, replicate number 1, timepoint 12 hours
[9] = 18 h, replicate number 1, timepoint 18 hours
[10] = 24 h, replicate number 1, timepoint 24 hours
[11] = 0 h, replicate number 1, timepoint 0 hours

Cn1nc(C(=O)NCc2ccc(C(=O)O)cc2)cc1-c1ccc2[nH]ccc2c1 [BI 4395]
Population Apoptotic (%) ([1]; 12 h, replicate 1): 77% and 69%
Population Fragmented Nuclei (%) ([1]; 12 h, replicate 1): 29% and 28%
Population Healthy Nuclei (%) ([1]; 12 h, replicate 1): 57%
Population Hoechst High Intensity Objects (%) ([1]; 12 h, replicate 1): 12% and 19%
Population Mitochondria Different-Phenotype (%) ([1]; 12 h, replicate 1): 3% and 2%
Population Mitotic Cells (%) ([1]; 12 h, replicate 1): 22% and 30%
Population Normal (%) ([1]; 12 h, replicate 1): 87% and 80%
Population Pyknosed Nuclei (%) ([1]; 12 h, replicate 1): 13% and 14%
Population Tubulin-Different-Phenotype (%) ([1]; 12 h, replicate 1): 9% and 4%
Total Cell Count ([1]; 12 h, replicate 1): 190 and 199
Population Apoptotic (%) ([1]; 12 h, replicate 2): 42% and 100%
Population Fragmented Nuclei (%) ([1]; 12 h, replicate 2): 43% and 54%
Population Healthy Nuclei (%) ([1]; 12 h, replicate 2): 38% and 39%
Population Hoechst High Intensity Objects (%) ([1]; 12 h, replicate 2): 29% and 49%
Population Membrane Permeable-Phenotype (%) ([1]; 12 h, replicate 2): 26% and 9%
Population Mitochondria Different-Phenotype (%) ([1]; 12 h, replicate 2): 13% and 0%
Population Normal (%) ([1]; 12 h, replicate 2): 70% and 50%
Total Cell Count ([1]; 12 h, replicate 2): 55 and 104
Population Apoptotic (%) ([1]; 24 h, replicate 1): 71% and 69%
Population Fragmented Nuclei (%) ([1]; 24 h, replicate 1): 29% and 27%
Population Healthy Nuclei (%) ([1]; 24 h, replicate 1): 58% and 57%
Population Hoechst High Intensity Objects (%) ([1]; 24 h, replicate 1): 12% and 17%
Population Membrane Permeable-Phenotype (%) ([1]; 24 h, replicate 1): 9% and 5%
Population Mitochondria Different-Phenotype (%) ([1]; 24 h, replicate 1): 2% and 0%
Population Mitotic Cells (%) ([1]; 24 h, replicate 1): 28% and 30%
Population Normal (%) ([1]; 24 h, replicate 1): 87% and 82%
Population Pyknosed Nuclei (%) ([1]; 24 h, replicate 1): 14%
Population Tubulin-Different-Phenotype (%) ([1]; 24 h, replicate 1): 7% and 4%
Total Cell Count ([1]; 24 h, replicate 1): 202 and 211
Population Fragmented Nuclei (%) ([1]; 24 h, replicate 2): 75% and 51%
Population Healthy Nuclei (%) ([1]; 24 h, replicate 2): 25% and 37%
Population Hoechst High Intensity Objects (%) ([1]; 24 h, replicate 2): 44% and 38%
Population Membrane Permeable-Phenotype (%) ([1]; 24 h, replicate 2): 15%
Population Mitochondria Different-Phenotype (%) ([1]; 24 h, replicate 2): 15% and 7%
Population Mitotic Cells (%) ([1]; 24 h, replicate 2): 0%
Population Normal (%) ([1]; 24 h, replicate 2): 55% and 61%
Population Pyknosed Nuclei (%) ([1]; 24 h, replicate 2): 0% and 11%
Population Tubulin-Different-Phenotype (%) ([1]; 24 h, replicate 2): 15% and 38%
Total Cell Count ([1]; 24 h, replicate 2): 94 and 57
Growth Rate [2, 7]: 0
Growth Rate ([2]; 6 h, replicate number 1, timepoint 6 hours): 1
Growth Rate [2, 8]: 1
Growth Rate [2, 9]: 1
Growth Rate [2, 10]: 1
Population Apoptotic (%) ([3]; 12 h, replicate 1): 20% and 23%
Population Fragmented Nuclei (%) ([3]; 12 h, replicate 1): 9% and 10%
Population Healthy Nuclei (%) ([3]; 12 h, replicate 1): 78% and 75%
Population Hoechst High Intensity Objects (%) ([3]; 12 h, replicate 1): 9% and 8%
Population Membrane Permeable-Phenotype (%) ([3]; 12 h, replicate 1): 4% and 2%
Population Mitochondria Different-Phenotype (%) ([3]; 12 h, replicate 1): 2% and 7%
Population Mitotic Cells (%) ([3]; 12 h, replicate 1): 79% and 76%
Population Normal (%) ([3]; 12 h, replicate 1): 90% and 91%
Population Pyknosed Nuclei (%) ([3]; 12 h, replicate 1): 12% and 14%
Population Tubulin-Different-Phenotype (%) ([3]; 12 h, replicate 1): 2% and 3%
Total Cell Count ([3]; 12 h, replicate 1): 895 and 750
Population Apoptotic (%) ([3]; 12 h, replicate 2): 5% and 6%
Population Healthy Nuclei (%) ([3]; 12 h, replicate 2): 84%
Population Hoechst High Intensity Objects (%) ([3]; 12 h, replicate 2): 1%
Population Membrane Permeable-Phenotype (%) ([3]; 12 h, replicate 2): 1%
Population Mitochondria Different-Phenotype (%) ([3]; 12 h, replicate 2): 4%
Population Mitotic Cells (%) ([3]; 12 h, replicate 2): 94% and 93%
Population Normal (%) ([3]; 12 h, replicate 2): 98%
Population Pyknosed Nuclei (%) ([3]; 12 h, replicate 2): 5% and 4%
Population Tubulin-Different-Phenotype (%) ([3]; 12 h, replicate 2): 4%
Total Cell Count ([3]; 12 h, replicate 2): 1558 and 1918
Population Apoptotic (%) ([3]; 24 h, replicate 1): 15% and 13%
Population Fragmented Nuclei (%) ([3]; 24 h, replicate 1): 11% and 14%
Population Healthy Nuclei (%) ([3]; 24 h, replicate 1): 81% and 80%
Population Hoechst High Intensity Objects (%) ([3]; 24 h, replicate 1): 6% and 4%
Population Membrane Permeable-Phenotype (%) ([3]; 24 h, replicate 1): 9% and 6%
Population Mitochondria Different-Phenotype (%) ([3]; 24 h, replicate 1): 2% and 4%
Population Mitotic Cells (%) ([3]; 24 h, replicate 1): 84% and 86%
Population Normal (%) ([3]; 24 h, replicate 1): 93% and 95%
Population Pyknosed Nuclei (%) ([3]; 24 h, replicate 1): 6% and 5%
Population Tubulin-Different-Phenotype (%) ([3]; 24 h, replicate 1): 3% and 5%
Total Cell Count ([3]; 24 h, replicate 1): 1152 and 1021
Population Fragmented Nuclei (%) ([3]; 24 h, replicate 2): 26% and 29%
Population Healthy Nuclei (%) ([3]; 24 h, replicate 2): 71% and 68%
Population Hoechst High Intensity Objects (%) ([3]; 24 h, replicate 2): 2% and 3%
Population Membrane Permeable-Phenotype (%) ([3]; 24 h, replicate 2): 4%
Population Mitochondria Different-Phenotype (%) ([3]; 24 h, replicate 2): 1%
Population Mitotic Cells (%) ([3]; 24 h, replicate 2): 98% and 91%
Population Normal (%) ([3]; 24 h, replicate 2): 97% and 96%
Population Pyknosed Nuclei (%) ([3]; 24 h, replicate 2): 2% and 1%
Total Cell Count ([3]; 24 h, replicate 2): 2665 and 3275
Population Apoptotic (%) ([4]; 12 h, replicate 1): 42%
Population Fragmented Nuclei (%) ([4]; 12 h, replicate 1): 4%
Population Healthy Nuclei (%) ([4]; 12 h, replicate 1): 87% and 92%
Population Hoechst High Intensity Objects (%) ([4]; 12 h, replicate 1): 2% and 3%
Population Membrane Permeable-Phenotype (%) ([4]; 12 h, replicate 1): 9% and 4%
Population Mitochondria Different-Phenotype (%) ([4]; 12 h, replicate 1): 17%
Population Mitotic Cells (%) ([4]; 12 h, replicate 1): 57%
Population Normal (%) ([4]; 12 h, replicate 1): 97% and 96%
Population Pyknosed Nuclei (%) ([4]; 12 h, replicate 1): 8%
Population Tubulin-Different-Phenotype (%) ([4]; 12 h, replicate 1): 21% and 16%
Total Cell Count ([4]; 12 h, replicate 1): 177 and 225
Population Fragmented Nuclei (%) ([4]; 12 h, replicate 2): 9% and 7%
Population Healthy Nuclei (%) ([4]; 12 h, replicate 2): 89%
Population Hoechst High Intensity Objects (%) ([4]; 12 h, replicate 2): 11%
Population Membrane Permeable-Phenotype (%) ([4]; 12 h, replicate 2): 8%
Population Mitochondria Different-Phenotype (%) ([4]; 12 h, replicate 2): 35% and 23%
Population Mitotic Cells (%) ([4]; 12 h, replicate 2): 50% and 100%
Population Normal (%) ([4]; 12 h, replicate 2): 88%
Population Pyknosed Nuclei (%) ([4]; 12 h, replicate 2): 2% and 3%
Population Tubulin-Different-Phenotype (%) ([4]; 12 h, replicate 2): 30%
Total Cell Count ([4]; 12 h, replicate 2): 84 and 159
Population Apoptotic (%) ([4]; 24 h, replicate 1): 18% and 33%
Population Fragmented Nuclei (%) ([4]; 24 h, replicate 1): 4% and 1%
Population Healthy Nuclei (%) ([4]; 24 h, replicate 1): 95%
Population Hoechst High Intensity Objects (%) ([4]; 24 h, replicate 1): 1%
Population Membrane Permeable-Phenotype (%) ([4]; 24 h, replicate 1): 6%
Population Mitochondria Different-Phenotype (%) ([4]; 24 h, replicate 1): 18% and 24%
Population Mitotic Cells (%) ([4]; 24 h, replicate 1): 81% and 66%
Population Normal (%) ([4]; 24 h, replicate 1): 98%
Population Pyknosed Nuclei (%) ([4]; 24 h, replicate 1): 6% and 2%
Population Tubulin-Different-Phenotype (%) ([4]; 24 h, replicate 1): 20%
Total Cell Count ([4]; 24 h, replicate 1): 253 and 307
Population Apoptotic (%) ([4]; 24 h, replicate 2): 40% and 60%
Population Fragmented Nuclei (%) ([4]; 24 h, replicate 2): 7% and 5%
Population Healthy Nuclei (%) ([4]; 24 h, replicate 2): 87% and 89%
Population Hoechst High Intensity Objects (%) ([4]; 24 h, replicate 2): 7% and 6%
Population Membrane Permeable-Phenotype (%) ([4]; 24 h, replicate 2): 9% and 8%
Population Mitochondria Different-Phenotype (%) ([4]; 24 h, replicate 2): 15% and 40%
Population Mitotic Cells (%) ([4]; 24 h, replicate 2): 60% and 40%
Population Normal (%) ([4]; 24 h, replicate 2): 92% and 93%
Population Pyknosed Nuclei (%) ([4]; 24 h, replicate 2): 5%
Population Tubulin-Different-Phenotype (%) ([4]; 24 h, replicate 2): 34% and 29%
Total Cell Count ([4]; 24 h, replicate 2): 199 and 102
Growth Rate [5, 11]: 0
Growth Rate ([5]; 6 h, replicate number 2, timepoint 6 hours): 0
Growth Rate [5, 8]: 1
Growth Rate [5, 9]: 1
Growth Rate [5, 10]: 1
Growth Rate [6, 11]: 0
Growth Rate [6, 7]: 1
Growth Rate [6, 8]: 0
Growth Rate [6, 9]: 0
Growth Rate ([6]; 18 h, replicate number 2, timepoint 18 hours): 1
Growth Rate [6, 10]: 0

— ChEMBL document CHEMBL4689842, “EUbOPEN Chemogenomics Library wave 1” (2021)
